The values below come from ChEMBL document CHEMBL2417490, “Synthesis and biological evaluation of pyrazolo[4,3-d]pyrimidine analogues” (Eur J Med Chem, 2013).

The IC50 is the midpoint of a concentration-inhibition curve.

Converted amounts (≈) assume the structure as drawn.

The nature of test [1]: Cytotoxicity against human 7402 cells assessed as inhibition of cell replication after 72 hrs by MTT assay. It is filed as functional, cell-based. The method, boiled down:
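7402 hepatoma cells, harvested in log phase with 0.05% trypsin/1 mM EDTA and grown at 37 °C in 5% CO₂, were seeded at 1 × 10⁵ cells/mL, grown overnight and then exposed to a concentration series (final DMSO <0.1%). MTT was added for 4 h and absorbance read at 570 nm. IC₅₀ came from probit analysis.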

The nature of test [2]: Cytotoxicity against human 7221 cells assessed as inhibition of cell replication after 72 hrs by MTT assay. It is filed as functional, cell-based. The method, boiled down: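 7221 hepatoma cells, harvested in log phase with 0.05% trypsin/1 mM EDTA and grown at 37 °C in 5% CO₂, were plated, grown overnight and then exposed to a concentration series (final DMSO <0.1%). MTT was added for 4 h and absorbance read at 570 nm. IC₅₀ came from probit analysis.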

The target in test [3] is Xanthine dehydrogenase/oxidase (Homo sapiens, UniProt P47989). As to the kind of experiment: Inhibition of xanthine oxidase (unknown origin) using xanthine as substrate assessed as uric acid formation preincubated for 5 mins followed by substrate addition measured every minute up to 8 mins by spectrophotometric analysis.
Xanthine dehydrogenase/oxidase, sequence (P47989 whole entry): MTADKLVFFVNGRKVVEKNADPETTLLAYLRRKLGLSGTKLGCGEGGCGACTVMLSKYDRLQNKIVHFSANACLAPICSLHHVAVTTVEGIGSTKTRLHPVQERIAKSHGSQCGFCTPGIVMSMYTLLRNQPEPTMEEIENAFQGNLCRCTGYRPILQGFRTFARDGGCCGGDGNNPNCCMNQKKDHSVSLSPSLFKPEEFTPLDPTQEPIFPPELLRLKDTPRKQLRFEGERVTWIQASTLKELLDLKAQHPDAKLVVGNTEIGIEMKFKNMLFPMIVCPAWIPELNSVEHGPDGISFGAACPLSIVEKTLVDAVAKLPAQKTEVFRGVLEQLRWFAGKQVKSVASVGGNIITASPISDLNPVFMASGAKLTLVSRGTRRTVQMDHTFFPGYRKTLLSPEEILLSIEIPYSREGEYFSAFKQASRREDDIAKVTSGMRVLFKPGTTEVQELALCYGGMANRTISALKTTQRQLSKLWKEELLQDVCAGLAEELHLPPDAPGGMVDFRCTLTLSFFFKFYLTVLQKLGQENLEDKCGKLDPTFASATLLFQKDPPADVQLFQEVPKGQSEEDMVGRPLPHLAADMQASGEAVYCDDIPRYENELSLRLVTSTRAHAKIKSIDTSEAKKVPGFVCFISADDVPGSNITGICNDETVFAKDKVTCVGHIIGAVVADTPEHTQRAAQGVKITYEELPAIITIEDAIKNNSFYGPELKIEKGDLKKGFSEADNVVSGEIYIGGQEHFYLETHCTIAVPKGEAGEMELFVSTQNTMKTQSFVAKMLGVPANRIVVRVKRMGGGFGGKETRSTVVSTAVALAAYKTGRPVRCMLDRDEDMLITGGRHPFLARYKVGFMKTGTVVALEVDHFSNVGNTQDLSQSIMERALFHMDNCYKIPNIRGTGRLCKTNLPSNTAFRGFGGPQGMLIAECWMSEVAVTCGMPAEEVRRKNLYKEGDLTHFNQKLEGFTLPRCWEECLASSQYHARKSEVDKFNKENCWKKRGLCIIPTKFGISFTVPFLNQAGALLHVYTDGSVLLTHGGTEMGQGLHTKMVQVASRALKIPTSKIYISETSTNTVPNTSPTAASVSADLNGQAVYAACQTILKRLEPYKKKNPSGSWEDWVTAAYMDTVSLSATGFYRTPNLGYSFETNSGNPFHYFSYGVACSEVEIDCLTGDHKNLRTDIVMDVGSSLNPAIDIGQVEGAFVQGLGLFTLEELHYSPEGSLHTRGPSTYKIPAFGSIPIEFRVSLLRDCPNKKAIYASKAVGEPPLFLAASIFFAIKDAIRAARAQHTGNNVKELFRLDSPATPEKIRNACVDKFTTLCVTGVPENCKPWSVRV

As to `CCOC(=O)Cn1ncc2c(Nc3ccc(NC(C)=O)cc3)ncnc21`, the IC50 in test [1] was more than 64 µg/mL; in test [2] it was more than 64 µg/mL; in test [3] (read-out: IC50 (converted)) it was 109 µM.
Consider `O=C(O)Cn1ncc2c(Nc3ccc(NS(=O)(=O)c4ccccc4)cc3)ncnc21`, for which the IC50 was more than 100 µg/mL in test [1], more than 100 µg/mL in test [2] and 144 µM in test [3] (read-out: IC50 (converted)).
Turning to `CCOC(=O)Cn1ncc2c(Nc3ccc(NC(=O)c4ccccc4)cc3)ncnc21`, the figures for the IC50 in test [1], in test [2] and in test [3] (read-out: IC50 (converted)) were more than 100 µg/mL, more than 100 µg/mL and 81.9 µM, respectively.
For `CCOC(=O)Cn1ncc2c(Nc3ccc(NS(=O)(=O)c4ccc(Br)cc4)cc3)ncnc21`, the results for the IC50 in test [1], in test [2] and in test [3] were more than 64 µg/mL, more than 64 µg/mL and “Not Active”, respectively.
Regarding `CCOC(=O)Cn1ncc2c(Nc3ccc(NS(=O)(=O)c4ccccc4)cc3)ncnc21`, the IC50 in test [1] is more than 100 µg/mL; in test [2], more than 100 µg/mL; in test [3] (read-out: IC50 (converted)), 172 µM.
For `O=C(O)Cn1ncc2c(Nc3ccc(NC(=O)c4ccccc4)cc3)ncnc21`, the half-inhibitory concentration (IC50) is more than 100 µg/mL in test [1], more than 100 µg/mL in test [2] and 104 µM in test [3] (read-out: IC50 (converted)).
With `CCOC(=O)Cn1ncc2c(Nc3ccc(N)cc3)ncnc21`, the IC50 in test [1] and in test [2] was more than 64 µg/mL in each case.
As to `C=CCNC1=C2C[C@@H](C)C[C@H](OC)[C@H](O)[C@@H](C)/C=C(\C)[C@H](OC(N)=O)[C@@H](OC)/C=C\C=C(/C)C(=O)NC(=CC1=O)C2=O` (stereo in doubt) [TANESPIMYCIN], the results for the half-maximal inhibitory concentration (IC50) in test [1] and in test [2] were 7.27 µg/mL (≈ 12.4 µM) and 5.77 µg/mL (≈ 9.85 µM), respectively.
Consider `O=C(O)Cn1ncc2c(Nc3ccc(NS(=O)(=O)c4ccc([N+](=O)[O-])cc4)cc3)ncnc21`, for which the IC50 in test [1] was more than 100 µg/mL; in test [2] it was more than 100 µg/mL; in test [3] (read-out: IC50 (converted)) it was 190 µM.
On to `CCOC(=O)Cn1ncc2c(Nc3ccc(NS(=O)(=O)c4ccc([N+](=O)[O-])cc4)cc3)ncnc21`, for which the IC50 was more than 64 µg/mL in test [1], more than 64 µg/mL in test [2] and more than 201 µM in test [3] (read-out: IC50 (converted)).
As for `CCOC(=O)Cn1ncc2c(Cl)ncnc21`, the half-inhibitory concentration (IC50) in test [1] is more than 100 µg/mL; in test [2] it was more than 100 µg/mL; in test [3], “Not Active”.
`CC(=O)Nc1ccc(Nc2ncnc3c2cnn3CC(=O)O)cc1`: the IC50 was more than 64 µg/mL in test [1], more than 64 µg/mL in test [2] and 103 µM in test [3] (read-out: IC50 (converted)).
Consider `O=C(O)Cn1ncc2c(Nc3ccc(NS(=O)(=O)c4ccc(Br)cc4)cc3)ncnc21`, for which the concentration for half-maximal inhibition (IC50) in test [1] was more than 64 µg/mL; in test [2], more than 64 µg/mL; in test [3] (read-out: IC50 (converted)), more than 199 µM.
`CCOC(=O)Cn1ncc2c(Nc3ccc(NC(=O)CCl)cc3)ncnc21`: the 50% inhibitory concentration (IC50) in test [1] came to 7.27 µg/mL (≈ 18.7 µM); in test [2] it was 3.51 µg/mL (≈ 9.03 µM).
Turning to `O=C(O)Cn1ncc2c(Nc3ccc(NC(=O)CCl)cc3)ncnc21`, the IC50 in test [1] is more than 100 µg/mL; in test [2], more than 100 µg/mL; in test [3] (read-out: IC50 (converted)), 102 µM.
